What was measured:
[1] = (§1) Antagonist activity against Voltage-gated sodium channel in Swiss-Webster mouse primary cerebrocortical neurons assessed as inhibition of veratridine-induced sodium influx by SBFI-AM dye based fluorescence assay
Outline: (§2)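 Primary cortical neurons from E17 Swiss-Webster mouse embryos, plated at 1.5 × 10^5 cells/well and used at 7–9 days in vitro. Cells were loaded with 10 μM SBFI-AM plus 0.02% Pluronic F-127 for 1 h at 37 °C in Locke's buffer (pH 7.4), then equilibrated 15 min. Baseline was read for 60 s, then compound and/or veratridine was added. Ex 340/380 nm, em 505 nm, background-corrected 340/380 ratio. IC50 from a three-parameter logistic fit, 4–7 experiments.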

Mus musculus = species on record: Mus musculus; experiment: as §1; outline: as §2

## C[C@@H]1CCCC(=O)N(C)/C=C/CC[C@@H](C)C(=O)O[C@@H](C(C)(C)C)C1
[1]
  IC50: 2.1 µM
Mus musculus
  inhibition: Dose-dependent effect

## C[C@H]1CCCC(=O)N(C)/C=C/CC[C@@H](C)C(=O)O[C@H](C(C)(C)C)C1
[1]
  IC50: > 10 µM

## CNC(=O)CCC[C@@H](C)C[C@@H](OC(=O)[C@H](C)CCCCO)C(C)(C)C
[1]
  IC50: > 10 µM

## CNC(=O)CCC[C@@H](C)C[C@@H](OC(=O)[C@@H](C)CCCCO)C(C)(C)C
[1]
  IC50: > 10 µM

## C[C@@H]1CCCC(=O)N(C)/C=C/CC[C@H](C)C(=O)O[C@@H](C(C)(C)C)C1
[1]
  IC50: > 10 µM

## C[C@H](CCCC(N)=O)C[C@@H](OC(=O)[C@H](C)CC/C=C/I)C(C)(C)C
[1]
  IC50: > 10 µM

## C[C@H]1CCCC(=O)N(C)/C=C/CC[C@H](C)C(=O)O[C@H](C(C)(C)C)C1
[1]
  IC50: 4 µM
Mus musculus
  inhibition: Dose-dependent effect

## C[C@@H]1CCCC(=O)N(C)/C=C/CC[C@H](C)C(=O)O[C@H](C(C)(C)C)C1
[1]
  IC50: 21 µM

## C[C@@H]1CCCC(=O)N(C)CCCC[C@@H](C)C(=O)O[C@@H](C(C)(C)C)C1
[1]
  IC50: 3 µM

## CNC(=O)CCC[C@@H](C)C[C@@H](OC(=O)[C@H](C)CCCC(=O)O)C(C)(C)C
[1]
  IC50: > 10 µM

## C[C@@H]1CCCC(=O)N(C)CCCC[C@H](C)C(=O)O[C@@H](C(C)(C)C)C1
[1]
  IC50: 4.5 µM

## C[C@@H]1CCCC(=O)N(C)/C=C/CC[C@@H](C)C(=O)O[C@H](C(C)(C)C)C1
[1]
  IC50: 19.1 µM

From ChEMBL document CHEMBL3352348, “Detailed analysis of (-)-palmyrolide a and some synthetic derivatives as voltage-gated sodium channel antagonists” (J Nat Prod, 2014)
